In the library only some 1.4% were active in any assay of this set; here they are far more common.
Tn7 DDE FP: DD(E)-Tn7 binding inhibition, primary FP screen | P02675 | FP displacement of FITC-Tn7 peptide from fibrin DD(E); 0% = median of compound wells per plate | inhibition, % at 8.3 µM | hit rate 0.13% among 370,000;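 active = inhibition above the mean of compounds falling within the control limits plus 3 SD of them, cut at about 14% in these data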;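 also: 0% = plate median of compound wells and 100% = 10 µM Aha-Tn7 peptide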
Target sequence (P02675 whole entry, looked up): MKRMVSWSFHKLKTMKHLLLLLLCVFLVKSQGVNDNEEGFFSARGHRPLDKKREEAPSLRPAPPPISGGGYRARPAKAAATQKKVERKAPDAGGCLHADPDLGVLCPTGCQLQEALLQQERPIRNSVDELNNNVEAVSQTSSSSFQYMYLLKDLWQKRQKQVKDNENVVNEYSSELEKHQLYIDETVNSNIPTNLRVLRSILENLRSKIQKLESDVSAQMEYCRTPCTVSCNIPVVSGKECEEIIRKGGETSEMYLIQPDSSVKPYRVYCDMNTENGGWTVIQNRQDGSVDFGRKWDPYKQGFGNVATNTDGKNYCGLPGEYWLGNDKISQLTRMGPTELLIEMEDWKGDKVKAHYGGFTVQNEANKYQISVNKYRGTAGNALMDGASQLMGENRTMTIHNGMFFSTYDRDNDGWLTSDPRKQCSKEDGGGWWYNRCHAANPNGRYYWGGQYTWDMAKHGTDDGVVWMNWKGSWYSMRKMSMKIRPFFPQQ
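Assay system: human fibrin DD(E). Input: DD(E) 2 µM final. Medium: Tris buffer with calcium and detergent, pH 7.8. Compound dosing: single point at 8.3 µM. Timing: 10 min plus 3 h, room temperature. Technique: fluorescence polarization of the labelled Tn7 tracer. Read-out: percent inhibition. Replicates: singlicate testing.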
CAL PDZ FP-1: inhibitors of human CAL PDZ peptide binding; Q9HD26; purified CAL PDZ, TMR-peptide fluorescence polarization, 1 h; inhibition, % at 24.9 µM; hit rate 0.92% among 300,000;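 active = mean inhibition of at least 30% with at least half of replicates also reaching 30%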;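 also: 0% = DMSO neutral control and 100% = excess unlabeled competitor peptide PRC23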
CAL PDZ FP-2: inhibitors of human CAL PDZ peptide binding; purified CAL PDZ, TMR-peptide fluorescence polarization, 1 h; inhibition, % at 20 µM; AID 504414; hit rate 0.02% among 330,000; Q9HD26;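 active = highest replicate inhibition of at least 40%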;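 also: plate controls were DMSO neutral control wells for no effect and unlabeled competitor peptide control wells for full effect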
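Assay system – tagged CAL PDZ protein CerCALP, purified · Timing – 1 h at RT · Compound – single point, 20 µM · Measured by – fluorescence polarization from S- and P-plane intensities, G-factor corrected · Evaluation – inhibition from polarization loss · Probe or stimulus – TMR reporter peptide T*-PRC34 · Buffer or medium – pH 7.4 phosphate-saline buffer, reducing agent, detergent, IgG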
Arrestin-AP2 inh: inhibitors of human beta-arrestin and AP2 interaction. inhibition, % at 10 µM. hit rate 0.31% among 340,000. FITC-arrestin peptide / GST-AP2 beads, flow cytometry; AP2 beta2 appendage carries R879A mutation. AID 504490;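 active = inhibition above a set limit, near 3 SD of compounds lacking own fluorescence, cut at about 54% in these data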;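 also: plate controls were DMSO wells for no effect and 5 µM unlabelled arrestin peptide for full effect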
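Material – AP2 appendage R879A on GSH beads · Buffer or medium – PBS with 0.05% Tween 20 and 0.1% BSA · Probe or stimulus – fluorescein-tagged arrestin peptide at 50 nM final · Incubation – compound with beads 12 min RT, then probe 1 h RT · Detection – high-throughput flow cytometry of beads, ex 488, em 535 nm · Evaluation – percent response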
Tn6 DDE FP: disrupts Tn6 cyclic peptide binding to fibrin D-Dimer-E complex | P02675 | Fibrin DD(E) TRITC-Tn6 fluorescence polarization displacement | inhibition, % at 8.3 µM | hit rate 0.21% among 370,000 | AID 720509;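 active = inhibition above a per-campaign cutoff: mean of compounds within control limits plus 3 SD, cut at about 15% in these data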;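 also: 0% = median of all compound wells on the plate and 100% = blocking peptide control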
The depositor's hits bear a star.

For C=CCNC(=S)NCc1ccccc1OC the results were Tn7 DDE FP -3.5, CAL PDZ FP-1 69.9*, CAL PDZ FP-2 0.3, Arrestin-AP2 inh 11.9 and Tn6 DDE FP 1.6.
COc1ccc2oc(=O)c(C(=O)Nc3ccccc3O)cc2c1 was read as Tn7 DDE FP 3.8, CAL PDZ FP-1 78.4*, CAL PDZ FP-2 17.6, Arrestin-AP2 inh -10.3 and Tn6 DDE FP -7.1.
O=C(/C(N=Nc1cccc(C(F)(F)F)c1)=C(/O)c1cccs1)C(F)(F)F was read as Tn7 DDE FP -6.6, CAL PDZ FP-1 68.3*, CAL PDZ FP-2 1.1, Arrestin-AP2 inh 8.2 and Tn6 DDE FP -0.9.
For Cn1c(NCc2ccco2)nc2c1c(=O)n(Cc1ccc(Cl)c(Cl)c1)c(=O)n2C the results were Tn7 DDE FP -3.3, CAL PDZ FP-1 75.9*, CAL PDZ FP-2 -0.5, Arrestin-AP2 inh 0.7 and Tn6 DDE FP -4.1.
`NC(=O)c1cc(S(=O)(=O)N2CCCC2)ccc1OCCOc1ccccc1F` gave Tn7 DDE FP 4.3, CAL PDZ FP-1 44.0*, CAL PDZ FP-2 0.0, Arrestin-AP2 inh -13.7 and Tn6 DDE FP 1.1.
CC(C(=O)O)c1cccc(C(=O)c2ccccc2)c1 (stereo not given) was read as Tn7 DDE FP 3.0, CAL PDZ FP-1 32.4*, CAL PDZ FP-2 -0.2, Arrestin-AP2 inh -2.6 and Tn6 DDE FP 5.3.
Screening COC(=O)C1CN(Cc2cn(CCC3OCCO3)nn2)CCS(=O)(=O)N1Cc1ccccc1 (stereo not given) returned Tn7 DDE FP -1.4 and Tn6 DDE FP -11.6.
`Cc1ccc2nc(-c3ccc(NC(=O)CSc4nccc(=O)[nH]4)cc3)sc2c1` gave Tn7 DDE FP -4.8, CAL PDZ FP-1 -12.0, CAL PDZ FP-2 -2.2, Arrestin-AP2 inh 13.6 and Tn6 DDE FP -3.3.
O=C(CSc1nc2ccccc2c(=O)n1-c1ccccc1)NCc1ccco1 was read as Tn7 DDE FP -4.7, CAL PDZ FP-1 3.0, Arrestin-AP2 inh -5.1 and Tn6 DDE FP 3.4.
Screening COc1ccc(C(=O)NCc2nnc(SCC(=O)Nc3ccccc3OC)o2)cc1 returned Tn7 DDE FP -0.1, CAL PDZ FP-1 56.2*, CAL PDZ FP-2 -1.1, Arrestin-AP2 inh -6.3 and Tn6 DDE FP -4.4.
`Nc1cccc(CCc2ccncc2)c1` gave Tn7 DDE FP -2.8, CAL PDZ FP-1 -2.4, CAL PDZ FP-2 -0.8, Arrestin-AP2 inh 6.2 and Tn6 DDE FP 3.0.
Screening CCOC(=O)c1c(NC(C)=O)sc2c(OC)c(Br)ccc12 returned Tn7 DDE FP -2.9, CAL PDZ FP-1 -2.4, CAL PDZ FP-2 0.6, Arrestin-AP2 inh 7.5 and Tn6 DDE FP -3.1.
Screening COC(=O)C1CN(Cc2cn(Cc3ccc(Cl)cc3)nn2)CCS(=O)(=O)N1Cc1ccc(OC)cc1 (stereo not given) returned Tn7 DDE FP -3.8 and Tn6 DDE FP -6.2.
Screening CCCCNS(=O)(=O)c1cc(-c2nn(C)c(=O)c3ccccc23)ccc1C returned Tn7 DDE FP -5.1, CAL PDZ FP-1 56.2*, CAL PDZ FP-2 -1.2, Arrestin-AP2 inh 7.2 and Tn6 DDE FP 2.3.
For COc1ccc(-c2nn(-c3ccccc3)cc2C(=O)O)cc1 the results were Tn7 DDE FP 1.4, CAL PDZ FP-2 -1.2, Arrestin-AP2 inh -5.7 and Tn6 DDE FP 1.7.
For Cc1ccc(-c2nc(C3CCCN(S(=O)(=O)c4ccc(C)c(C)c4)C3)no2)cc1 (stereo not given) the results were Tn7 DDE FP 1.7 and Tn6 DDE FP 0.6.
CCC(CC)C(=O)Nc1c(C)n(C)n(-c2ccccc2)c1=O was read as Tn7 DDE FP -0.6, CAL PDZ FP-1 -2.3, CAL PDZ FP-2 -3.2, Arrestin-AP2 inh 13.4 and Tn6 DDE FP -7.4.
CC(C)n1cc(/C=N/Nc2ccc(C(=O)O)cc2)c2ccccc21 was read as Tn7 DDE FP -2.5, CAL PDZ FP-1 71.4*, CAL PDZ FP-2 0.2, Arrestin-AP2 inh -7.8 and Tn6 DDE FP -2.6.
Cn1c(CNc2ccccc2F)nc2ccccc21 was read as Tn7 DDE FP 2.9 and Tn6 DDE FP -0.1.
Screening Cc1ccc(NC(=O)[C@H]2CC(=O)O[C@@H]2c2ccccc2)c(C)c1 returned Tn7 DDE FP 3.8 and Tn6 DDE FP -6.3.
Screening Nc1[nH]c(C(=O)c2ccc(Br)cc2)c(-c2ccc(Br)cc2)c1C(=O)N1CCCCC1 returned Tn7 DDE FP 0.8 and Tn6 DDE FP 5.5.

Screening results (PubChem BioAssay)
